These results are taken from ChEMBL document CHEMBL4406821, “Novel dual inhibitors targeting CDK4 and VEGFR2 synergistically suppressed cancer progression and angiogenesis” (Eur J Med Chem, 2019).

The nature of data set [1]: n-octanol/phosphate buffered saline partition coefficient, log D of the compound measured at pH 7.4 by shake flask method based HPLC analysis. It is filed as physicochemical.
The next data set concerns MDA-MB-231. Briefly: Induction of apoptosis in human MDA-MB-231 cells assessed as increase in early apoptotic cells at 20 to 40 nM incubated for 48 hrs by annexin V FITC and propidium iodide staining based flow cytometry. It is filed as functional, cell-based. Put shortly:
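Cells were treated for 48 h, stained with FITC Annexin V and PI, and analyzed by flow cytometry to count early and late apoptotic cells.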

Data set [2] can be described thus: Volume of distribution in Sprague-Dawley rat at 10 mg/kg, iv by HPLC-MS analysis. The following applies: in vivo. It is filed as ADME, organism-based.
A short description of data set [3]: Half life in Sprague-Dawley rat at 10 mg/kg, po by HPLC-MS analysis. It is filed as ADME, organism-based. The following applies: in vivo. A digest of the protocol: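 Rats fitted with jugular vein catheters for serial blood sampling. Compound dissolved in saline with 5% (v/v) DMSO and given as a single 10 mg/kg dose iv or po after an overnight fast, n = 5 per group. Plasma isolated at once and measured by HPLC with tandem MS detection. Parameters derived by noncompartmental fitting.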

Data set [4] in a line: Tmax in Sprague-Dawley rat at 10 mg/kg, po by HPLC-MS analysis. It is filed as ADME, organism-based. The following applies: in vivo.
Data set [5] has as its target 5'-AMP-activated protein kinase catalytic subunit alpha-2 (Homo sapiens) (UniProt P54646). Briefly: Inhibition of recombinant full length human AMPKalpha2 at 1 uM using AMARAASAAALAR as substrate incubated for 40 mins in presence of [gamma-33P]-ATP by scintillation counting method relative to control. Put shortly: (§1)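 Kinase panel profiling at 1 μM performed by Eurofins KinaseProfiler; percent inhibition reported as mean of two independent experiments.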

For data set [6], the target named is NUAK family SNF1-like kinase 1 (Homo sapiens) (UniProt O60285). Briefly: Inhibition of recombinant human ARK5 (2 to end residues) at 1 uM using KKKVSRSGLYRSP as substrate incubated for 40 mins in presence of [gamma-33P]-ATP by scintillation counting method relative to control. Put shortly: as §1
Data set [7] deals with Aurora kinase C (Homo sapiens) (UniProt Q9UQB9). Briefly: Inhibition of recombinant human Aurora-C (35 to end residues) at 1 uM using AKRRRLSSLRA as substrate incubated for 40 mins in presence of [gamma-33P]-ATP by scintillation counting method relative to control. Put shortly:
as §1

The test system of data set [8] is Serine/threonine-protein kinase Chk2 (Homo sapiens), O96017 [R145W]. Briefly: Inhibition of recombinant human CHK2 R145W mutant (5 to end residues) at 1 uM using KKKVSRSGLYRSP as substrate incubated for 40 mins in presence of [gamma-33P]-ATP by scintillation counting method relative to control. A digest of the protocol:
as §1

Data set [9] deals with Mast/stem cell growth factor receptor Kit (Homo sapiens), P10721 [V654A]. The data set is described as follows: Inhibition of recombinant human c-KIT V654A mutant (544 to end residues) at 1 uM using GGMEDIYFEFMGG as substrate incubated for 40 mins in presence of [gamma-33P]-ATP by scintillation counting method relative to control. Put shortly:
(§2)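 Tested at a single 1 uM in an outsourced commercial kinase-profiling panel, read as percent inhibition. Each value is the mean of two independent experiments.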

The target of data set [10] is Myotonin-protein kinase (Homo sapiens) (UniProt Q09013). The data set is described as follows: Inhibition of recombinant human DMPK (1 to 549 residues) at 1 uM using KKSRGDYMTMQIG as substrate incubated for 40 mins in presence of [gamma-33P]-ATP by scintillation counting method relative to control. A digest of the protocol:
as §1

Data set [11] deals with Tyrosine-protein kinase Lyn (Homo sapiens) (UniProt P07948). Briefly: Inhibition of recombinant human full length LYN at 1 uM using poly(Glu, Tyr) 4:1 as substrate incubated for 40 mins in presence of [gamma-33P]-ATP by scintillation counting method relative to control.
The target of data set [12] is RAC-beta serine/threonine-protein kinase (Homo sapiens) (UniProt P31751). The data set is described as follows: Inhibition of recombinant human PKBbeta (120 to end residues) at 1 uM using GRPRTSSFAEGKK as substrate incubated for 40 mins in presence of [gamma-33P]-ATP by scintillation counting method relative to control. A digest of the protocol:
as §2

The target of data set [13] is Protein kinase C beta type (Homo sapiens) (UniProt P05771). Briefly: Inhibition of recombinant human PKCbeta1 (2 to end residues) at 1 uM using histone H1 as substrate incubated for 40 mins in presence of [gamma-33P]-ATP by scintillation counting method relative to control.
Data set [14] concerns the target Proto-oncogene tyrosine-protein kinase receptor Ret (Homo sapiens) (UniProt P07949). The data set is described as follows: Inhibition of recombinant human RET (658 to end residues) at 1 uM using KKKSPGEYVNIEFG as substrate incubated for 40 mins in presence of [gamma-33P]-ATP by scintillation counting method relative to control.
In data set [15] the target is Fibroblast growth factor receptor 1 (Homo sapiens) (UniProt P11362). Briefly: Inhibition of recombinant human FGFR1 (456 to 765 residues) at 1 uM using KKKSPGEYVNIEFG as substrate incubated for 40 mins in presence of [gamma-33P]-ATP by scintillation counting method relative to control. A digest of the protocol:
as §2

The test system of data set [16] is PI3-kinase p110-alpha/p85-alpha (Homo sapiens), P27986+P42336 [H1047R]. The data set is described as follows: Inhibition of recombinant human full length PI3K p110alpha/p85alpha H1047R mutant at 1 uM using phosphatidylinositol 4,5-bisphosphate as substrate incubated for 40 mins in presence of [gamma-33P]-ATP by scintillation counting method relative to control. It is filed as protein-complex assay.

The subject of data set [17] is SiHa. Briefly: Induction of apoptosis in human SiHa cells assessed as decrease in Bcl2 expression at 40 to 80 nM incubated for 48 hrs by Western blot analysis. It is filed as functional, cell-based. Put shortly:
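Cancer cells were exposed to graded concentrations for 48 h, washed three times in PBS and lysed in RIPA buffer. Immunoblots were probed with anti-Rb, anti-phospho-Rb, anti-Ki67 and anti-Bcl-2, each at 1:1000. β-actin served as loading control.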

Data set [18] can be described thus: Toxicity in NOD/SCID BALB/c mouse xenografted with human SiHa cells assessed as effect on blood parameter by measuring PCT at 40 mg/kg, po administered once two days for 4 times by hematology analyzer. It is filed as organism-based. The following applies: in vivo. In general terms: Xenograft models place foreign cells or tissue in a host animal.
Data set [19] can be described thus: Toxicity in BALB/c mouse assessed as effect on blood parameter by measuring hematocrit at 40 mg/kg, po administered once two days for 4 times by hematology analyzer. The following applies: in vivo.
The subject of data set [20] is SiHa. Briefly: Induction of apoptosis in human SiHa cells at 40 nM incubated for 48 hrs by annexin V FITC and propidium iodide staining based flow cytometry. It is filed as functional, cell-based. Put shortly: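 Annexin V-FITC/PI double staining with flow-cytometric readout. MDA-MB-231, T-47D, SiHa and HeLa cells were treated with graded concentrations for 48 h. MDA-MB-231 and T-47D were grown in DMEM and SiHa in 1640 medium, each with 10% FBS and 1% penicillin/streptomycin at 37°C under 5% CO2. Early- and late-stage apoptotic fractions were scored.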
(In general: A flow cytometer gives signals particle by particle.)

The target in data set [21] is Vascular endothelial growth factor receptor 2 (Homo sapiens, UniProt P35968). The following applies: HUVEC, 40 nM.

Molecules are shown by their SMILES. Active and inactive are the calls of the source.

Chain of Serine/threonine-protein kinase Chk2 (Homo sapiens), O96017 [R145W] (O96017 whole entry R145W): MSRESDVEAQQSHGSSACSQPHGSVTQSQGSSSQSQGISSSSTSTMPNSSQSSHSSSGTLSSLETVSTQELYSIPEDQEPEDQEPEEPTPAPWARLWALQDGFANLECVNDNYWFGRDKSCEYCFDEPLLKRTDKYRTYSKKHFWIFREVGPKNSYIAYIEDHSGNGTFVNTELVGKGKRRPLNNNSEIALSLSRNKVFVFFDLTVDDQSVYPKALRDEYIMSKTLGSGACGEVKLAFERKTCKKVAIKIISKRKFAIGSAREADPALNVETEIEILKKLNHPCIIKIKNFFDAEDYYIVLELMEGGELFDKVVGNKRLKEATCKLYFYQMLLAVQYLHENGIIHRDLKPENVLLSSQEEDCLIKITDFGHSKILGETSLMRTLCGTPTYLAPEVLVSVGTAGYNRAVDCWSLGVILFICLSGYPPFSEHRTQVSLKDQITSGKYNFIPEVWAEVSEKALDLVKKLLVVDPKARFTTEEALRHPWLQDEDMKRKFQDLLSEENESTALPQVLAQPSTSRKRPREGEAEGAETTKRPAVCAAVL
Chain of Proto-oncogene tyrosine-protein kinase receptor Ret (Homo sapiens) (P07949 whole entry, the tested form may be a part): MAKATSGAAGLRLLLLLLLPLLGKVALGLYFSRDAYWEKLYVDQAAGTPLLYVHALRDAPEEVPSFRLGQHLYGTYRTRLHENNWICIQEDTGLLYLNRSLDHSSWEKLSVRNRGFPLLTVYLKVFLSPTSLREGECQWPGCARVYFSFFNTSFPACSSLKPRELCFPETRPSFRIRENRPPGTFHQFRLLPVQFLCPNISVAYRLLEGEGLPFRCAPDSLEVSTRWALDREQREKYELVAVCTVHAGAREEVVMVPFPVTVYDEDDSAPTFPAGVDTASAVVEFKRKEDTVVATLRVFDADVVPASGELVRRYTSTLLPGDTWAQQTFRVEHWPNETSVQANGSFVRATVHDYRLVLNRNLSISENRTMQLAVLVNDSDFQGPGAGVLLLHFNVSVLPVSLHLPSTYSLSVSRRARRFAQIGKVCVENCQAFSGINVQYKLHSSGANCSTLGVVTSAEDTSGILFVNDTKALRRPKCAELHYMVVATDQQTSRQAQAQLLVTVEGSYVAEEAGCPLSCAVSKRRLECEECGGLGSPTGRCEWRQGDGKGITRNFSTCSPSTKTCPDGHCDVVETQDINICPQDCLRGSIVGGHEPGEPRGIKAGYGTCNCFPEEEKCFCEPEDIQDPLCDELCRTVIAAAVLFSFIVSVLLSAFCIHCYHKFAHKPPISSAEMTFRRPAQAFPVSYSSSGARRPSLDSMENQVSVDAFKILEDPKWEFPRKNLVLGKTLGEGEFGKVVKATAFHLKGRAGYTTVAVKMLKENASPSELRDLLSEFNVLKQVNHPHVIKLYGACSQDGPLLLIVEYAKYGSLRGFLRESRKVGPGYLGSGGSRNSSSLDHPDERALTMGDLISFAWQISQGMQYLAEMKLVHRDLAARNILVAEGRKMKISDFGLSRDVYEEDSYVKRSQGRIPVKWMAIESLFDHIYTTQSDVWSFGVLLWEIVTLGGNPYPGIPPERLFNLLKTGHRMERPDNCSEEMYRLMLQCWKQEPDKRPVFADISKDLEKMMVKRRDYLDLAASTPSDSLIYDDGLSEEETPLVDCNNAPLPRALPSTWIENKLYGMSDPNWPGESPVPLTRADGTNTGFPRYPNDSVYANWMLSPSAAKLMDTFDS
Chain of NUAK family SNF1-like kinase 1 (Homo sapiens) (O60285 whole entry): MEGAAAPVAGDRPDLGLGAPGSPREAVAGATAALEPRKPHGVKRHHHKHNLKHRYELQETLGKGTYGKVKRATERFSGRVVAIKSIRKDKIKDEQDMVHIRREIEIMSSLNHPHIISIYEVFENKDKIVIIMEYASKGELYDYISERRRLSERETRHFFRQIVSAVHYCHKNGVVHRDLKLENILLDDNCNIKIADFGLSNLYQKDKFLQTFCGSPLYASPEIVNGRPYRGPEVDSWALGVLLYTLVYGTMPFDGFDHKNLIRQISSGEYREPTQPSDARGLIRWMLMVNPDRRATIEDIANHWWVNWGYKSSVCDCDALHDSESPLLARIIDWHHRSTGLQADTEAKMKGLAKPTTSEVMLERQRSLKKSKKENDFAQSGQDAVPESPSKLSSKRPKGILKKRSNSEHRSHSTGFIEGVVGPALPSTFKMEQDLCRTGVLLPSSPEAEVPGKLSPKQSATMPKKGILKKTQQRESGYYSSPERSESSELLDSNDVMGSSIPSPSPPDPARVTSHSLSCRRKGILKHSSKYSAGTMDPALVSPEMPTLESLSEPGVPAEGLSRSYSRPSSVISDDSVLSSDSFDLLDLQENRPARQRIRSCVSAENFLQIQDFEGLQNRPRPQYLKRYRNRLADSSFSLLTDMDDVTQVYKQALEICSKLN
Chain of 5'-AMP-activated protein kinase catalytic subunit alpha-2 (Homo sapiens) (P54646 whole entry, looked up): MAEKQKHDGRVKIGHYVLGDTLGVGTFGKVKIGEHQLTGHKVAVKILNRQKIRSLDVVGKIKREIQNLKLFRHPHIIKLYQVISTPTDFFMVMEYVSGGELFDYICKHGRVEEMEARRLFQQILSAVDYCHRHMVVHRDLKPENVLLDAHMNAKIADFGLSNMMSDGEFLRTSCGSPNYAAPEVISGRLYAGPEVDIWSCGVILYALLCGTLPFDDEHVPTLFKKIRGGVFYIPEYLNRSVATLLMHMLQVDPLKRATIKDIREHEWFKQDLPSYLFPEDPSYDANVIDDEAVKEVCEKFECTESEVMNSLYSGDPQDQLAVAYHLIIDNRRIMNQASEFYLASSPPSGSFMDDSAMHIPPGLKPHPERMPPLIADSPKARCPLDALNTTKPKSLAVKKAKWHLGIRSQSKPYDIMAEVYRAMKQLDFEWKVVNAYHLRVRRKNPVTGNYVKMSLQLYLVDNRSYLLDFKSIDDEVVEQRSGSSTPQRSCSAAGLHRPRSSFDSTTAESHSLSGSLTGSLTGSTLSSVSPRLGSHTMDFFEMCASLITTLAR
Chain of Protein kinase C beta type (Homo sapiens) (P05771 2-671 limits assumed): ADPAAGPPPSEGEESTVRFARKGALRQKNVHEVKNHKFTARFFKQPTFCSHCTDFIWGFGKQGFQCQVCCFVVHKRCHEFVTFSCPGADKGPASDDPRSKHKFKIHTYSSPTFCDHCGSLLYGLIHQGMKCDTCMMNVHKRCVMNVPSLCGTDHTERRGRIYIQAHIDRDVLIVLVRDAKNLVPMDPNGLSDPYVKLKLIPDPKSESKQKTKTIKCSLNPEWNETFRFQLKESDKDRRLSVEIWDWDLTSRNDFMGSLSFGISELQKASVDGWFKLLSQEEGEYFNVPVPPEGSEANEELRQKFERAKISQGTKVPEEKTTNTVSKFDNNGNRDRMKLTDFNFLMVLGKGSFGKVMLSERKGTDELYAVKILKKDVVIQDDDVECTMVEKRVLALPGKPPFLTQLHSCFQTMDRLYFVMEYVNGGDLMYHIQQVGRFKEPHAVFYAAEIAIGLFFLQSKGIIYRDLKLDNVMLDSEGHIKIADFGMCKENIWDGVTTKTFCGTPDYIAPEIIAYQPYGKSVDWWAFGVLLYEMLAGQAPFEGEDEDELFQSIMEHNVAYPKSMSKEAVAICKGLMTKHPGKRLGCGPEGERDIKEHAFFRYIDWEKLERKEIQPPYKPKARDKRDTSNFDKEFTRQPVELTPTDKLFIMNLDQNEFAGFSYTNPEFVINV
Chain of Myotonin-protein kinase (Homo sapiens) (Q09013 whole entry, the tested form may be a part): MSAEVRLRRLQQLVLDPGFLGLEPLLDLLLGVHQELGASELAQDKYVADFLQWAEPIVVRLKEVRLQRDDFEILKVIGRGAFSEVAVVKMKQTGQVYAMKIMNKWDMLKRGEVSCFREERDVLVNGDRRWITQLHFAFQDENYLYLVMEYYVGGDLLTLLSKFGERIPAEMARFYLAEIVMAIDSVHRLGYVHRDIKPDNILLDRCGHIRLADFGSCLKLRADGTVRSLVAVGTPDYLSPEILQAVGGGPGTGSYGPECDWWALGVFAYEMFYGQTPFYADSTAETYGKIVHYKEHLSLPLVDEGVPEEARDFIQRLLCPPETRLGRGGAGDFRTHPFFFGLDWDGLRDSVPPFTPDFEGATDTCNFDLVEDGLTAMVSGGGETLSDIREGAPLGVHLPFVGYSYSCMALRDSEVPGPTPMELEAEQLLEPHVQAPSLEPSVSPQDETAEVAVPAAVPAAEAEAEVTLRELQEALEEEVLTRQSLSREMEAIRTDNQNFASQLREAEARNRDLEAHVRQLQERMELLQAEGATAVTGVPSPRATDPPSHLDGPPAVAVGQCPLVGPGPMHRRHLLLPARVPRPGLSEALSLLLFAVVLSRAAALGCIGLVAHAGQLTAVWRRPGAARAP
Chain of Aurora kinase C (Homo sapiens) (Q9UQB9 whole entry): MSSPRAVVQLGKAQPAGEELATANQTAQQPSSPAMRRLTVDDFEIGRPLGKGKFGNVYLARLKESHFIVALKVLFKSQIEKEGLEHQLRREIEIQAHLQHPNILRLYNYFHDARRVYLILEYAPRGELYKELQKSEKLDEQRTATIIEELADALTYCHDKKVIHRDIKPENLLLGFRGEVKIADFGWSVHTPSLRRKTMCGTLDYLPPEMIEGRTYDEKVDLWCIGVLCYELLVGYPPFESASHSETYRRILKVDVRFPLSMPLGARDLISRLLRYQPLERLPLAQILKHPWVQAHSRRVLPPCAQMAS
Chain of RAC-beta serine/threonine-protein kinase (Homo sapiens) (P31751 whole entry): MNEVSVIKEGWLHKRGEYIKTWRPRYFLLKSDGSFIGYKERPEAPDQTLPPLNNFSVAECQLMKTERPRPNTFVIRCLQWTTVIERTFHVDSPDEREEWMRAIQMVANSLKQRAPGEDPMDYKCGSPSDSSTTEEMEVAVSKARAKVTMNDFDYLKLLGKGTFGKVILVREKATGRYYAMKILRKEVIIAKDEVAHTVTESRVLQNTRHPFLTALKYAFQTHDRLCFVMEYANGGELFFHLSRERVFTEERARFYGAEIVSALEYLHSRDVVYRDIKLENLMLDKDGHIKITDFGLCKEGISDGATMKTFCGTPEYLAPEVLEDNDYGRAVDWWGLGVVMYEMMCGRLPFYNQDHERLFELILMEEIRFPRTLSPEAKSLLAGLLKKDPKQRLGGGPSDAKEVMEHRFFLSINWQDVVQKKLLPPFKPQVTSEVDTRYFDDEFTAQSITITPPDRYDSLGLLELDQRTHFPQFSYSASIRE

Broadly, the logD is lipophilicity at a set pH, counting ionised and neutral species. Low readings indicate a more hydrophilic compound, high ones a more lipophilic compound. The Vd is a proportionality between amount in the body and measured concentration, not a real space. A low value points to confinement near the circulation. The term half-life denotes the time needed for the level to fall by half in the phase considered. The Tmax is the time at which the peak concentration occurs. For orientation: inhibition means the change of the read-out against control, counted positive when it falls. With `Cc1ccc(NC(=O)C2(C(=O)Nc3ccc(Nc4ncc(F)c(-c5cc(F)c6nc(C)n(C(C)C)c6c5)n4)cc3)CC2)cc1`, the logD in data set [1] was 2.51. Also, the outcome in the data set with MDA-MB-231 and with SiHa [17] was Active. The Vd in data set [2] was found to be 2 L/kg. The compound also had a half-life in [3] of 3 h. Besides, in [4], the Tmax was 2 h. For the same compound, the inhibition in [5] is 77%; in [6], 69%; in data set [7] it was 9%; in [8], 28%; in [9], 45%; in [10] it was 10%. Besides, the inhibition stood at 58% in data set [11]; 0% in data set [12]; 36% in [13]; 27% in [14]; 0% in data set [15]; 7% in [16]. The Activity entry in data set [18] and in data set [19] was “Non-Toxic” each time.
As for `COc1cc2nccc(Oc3ccc(NC(=O)C4(C(=O)Nc5ccc(F)cc5)CC4)cc3)c2cc1OC` [CABOZANTINIB], the result with SiHa [20] was Active. Besides, the inhibition result in [21] was “Active”.
